Converted amounts (≈) assume the structure as drawn.
Columns and labels:
[1] = tested on: Streptococcus sp. 'group B'; test: Antimicrobial activity against Group B streptococcus serotype Ib C2 harboring E63K mutation in PBP 2A and L41S mutation in PBP 1B by broth microdilution method; assay type: functional
Method in brief: (§1)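 Broth microdilution MICs following CLSI guidelines, using a commercial panel system; GBS clinical isolates and reference strains grown in Todd-Hewitt broth at 37°C. Each strain tested five times to confirm reproducibility, with S. pneumoniae ATCC 49619 as quality-control strain. No β-lactamase activity by acidimetric method in any strain.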

[2] = tested on: Streptococcus sp. 'group B'; test: Antimicrobial activity against Group B streptococcus serotype VI R5 harboring F395L, V405A, R433H, H438Y, and G648A mutations in PBP 2X and T567I mutation in PBP 2B by broth microdilution method; assay type: functional; method in brief: as §1
[3] = tested on: Streptococcus sp. 'group B'; test: Antimicrobial activity against Group B streptococcus serotype Ia R7 harboring T77I, F395V and S353F in PBP 2X; V80A and G613R in PBP 2B; and L45P, N163K, N723S and Y470F in PBP 1A by broth microdilution method; assay type: functional; method in brief: as §1
[4] = tested on: Streptococcus sp. 'group B'; test: Antimicrobial activity against Group B streptococcus serotype VI N4 harboring E63K mutation in PBP 2A and L41S mutation in PBP 1B by broth microdilution method; assay type: functional; method in brief: as §1
[5] = tested on: Streptococcus sp. 'group B'; test: Antimicrobial activity against Group B streptococcus R8 harboring T77I, S353F and A514V in PBP 2X; V80A and G613R in PBP 2B; and L45P, N163K, N723S and G527V in PBP 1A by broth microdilution method; assay type: functional; method in brief: as §1
[6] = tested on: Streptococcus sp. 'group B'; test: Antimicrobial activity against Group B streptococcus serotype Ib R3 harboring Q557E, A400V mutations in PBP 2X and T567I, G539E mutations in PBP 2B by broth microdilution method; assay type: functional; method in brief: as §1
[7] = tested on: Streptococcus sp. 'group B'; test: Antimicrobial activity against Group B Streptococcus serotype Ia N1 harboring E63K mutation in PBP 2A and L41S mutation in PBP 1B by broth microdilution method; assay type: functional; method in brief: as §1
[8] = tested on: Streptococcus sp. 'group B'; test: Antimicrobial activity against Group B streptococcus serotype VI R6 harboring F395L, V405A, R433H, H438Y, A374V and G648A mutations in PBP 2X and T567I mutation in PBP 2B by broth microdilution method; assay type: functional; method in brief: as §1
[9] = tested on: Streptococcus sp. 'group B'; test: Antimicrobial activity against Group B Streptococcus serotype V harboring E63K mutation in PBP 2A and L41S mutation in PBP 1B by broth microdilution method
[10] = tested on: Streptococcus sp. 'group B'; test: Antimicrobial activity against Group B streptococcus serotype VI R2 harboring F395L, V405A, R433H, H438Y, and G648A mutations in PBP 2X and T567I mutation in PBP 2B by broth microdilution method; assay type: functional; method in brief: as §1
[11] = tested on: Streptococcus sp. 'group B'; test: Antimicrobial activity against Group B streptococcus serotype VI R1 harboring F395L, V405A, R433H, H438Y, and G648A mutations in PBP 2X and T567I mutation in PBP 2B by broth microdilution method; assay type: functional; method in brief: as §1
[12] = tested on: Streptococcus sp. 'group B'; test: Antimicrobial activity against Group B Streptococcus serotype III NEM 316 by broth microdilution method; assay type: functional
Method in brief: (§2)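 Broth microdilution MICs read on a commercial dried panel system (type 3J), following CLSI guidelines. Isolates were grown in Todd-Hewitt broth at 37°C. Each strain was tested five times for reproducibility, with S. pneumoniae ATCC 49619 as the quality-control strain. β-lactamase activity was checked by the acidimetric method.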

[13] = tested on: Streptococcus sp. 'group B'; test: Antimicrobial activity against Group B streptococcus serotype VI R4 harboring Q557E mutation in PBP 2X and T567I, Y262N mutations in PBP 2B by broth microdilution method; assay type: functional; method in brief: as §1
[14] = tested on: Streptococcus sp. 'group B'; test: Antimicrobial activity against Group B streptococcus serotype III N3 by broth microdilution method; assay type: functional; method in brief: as §2
[15] = tested on: Streptococcus sp. 'group B'; test: Antimicrobial activity against Group B streptococcus serotype Ib N2 harboring E63K mutation in PBP 2A and L41S mutation in PBP 1B by broth microdilution method; assay type: functional; method in brief: as §1
[16] = tested on: Streptococcus sp. 'group B'; test: Antimicrobial activity against Group B streptococcus serotype V C1 harboring E63K mutation in PBP 2A and L41S mutation in PBP 1B by broth microdilution method; assay type: functional; method in brief: as §1

## CO/N=C(\C(=O)N[C@@H]1C(=O)N2C(C(=O)OCOC(=O)C(C)(C)C)=C(/C=C\c3scnc3C)CS[C@H]12)c1csc(N)n1 [CEFDITOREN PIVOXIL]
[1]
  MIC: ≤ 0.06 mg/L
[2]
  MIC: 0.25 mg/L (≈ 0.403 µM)
[3]
  MIC: 0.5 mg/L (≈ 0.805 µM)
[4]
  MIC: ≤ 0.06 mg/L
[5]
  MIC: 0.5 mg/L (≈ 0.805 µM)
[6]
  MIC: 0.25 mg/L (≈ 0.403 µM)
[7]
  MIC: ≤ 0.06 mg/L
[8]
  MIC: 0.25 mg/L (≈ 0.403 µM)
[9]
  MIC: ≤ 0.06 mg/L
[10]
  MIC: 0.25 mg/L (≈ 0.403 µM)
[11]
  MIC: 0.25 mg/L (≈ 0.403 µM)
[12]
  MIC: ≤ 0.06 mg/L
[13]
  MIC: 0.25 mg/L (≈ 0.403 µM)
[14]
  MIC: ≤ 0.06 mg/L
[15]
  MIC: ≤ 0.06 mg/L
[16]
  MIC: ≤ 0.06 mg/L

## C[C@@H](O)[C@H]1C(=O)N2C(C(=O)O)=C(S[C@@H]3CN[C@H](C(=O)N(C)C)C3)[C@H](C)[C@H]12 [MEROPENEM]
[1]
  MIC: ≤ 0.12 mg/L
[2]
  MIC: 0.25 mg/L (≈ 0.652 µM)
[3]
  MIC: 0.25 mg/L (≈ 0.652 µM)
[4]
  MIC: ≤ 0.12 mg/L
[5]
  MIC: 0.25 mg/L (≈ 0.652 µM)
[6]
  MIC: 0.25 mg/L (≈ 0.652 µM)
[7]
  MIC: ≤ 0.12 mg/L
[8]
  MIC: 0.5 mg/L (≈ 1.3 µM)
[9]
  MIC: ≤ 0.12 mg/L
[10]
  MIC: 0.5 mg/L (≈ 1.3 µM)
[11]
  MIC: 0.25 mg/L (≈ 0.652 µM)
[12]
  MIC: ≤ 0.12 mg/L
[13]
  MIC: 0.25 mg/L (≈ 0.652 µM)
[14]
  MIC: ≤ 0.12 mg/L
[15]
  MIC: ≤ 0.12 mg/L
[16]
  MIC: ≤ 0.12 mg/L

## CO/N=C(\C(=O)N[C@@H]1C(=O)N2C(C(=O)O)=C(COC(C)=O)CS[C@H]12)c1csc(N)n1 [CEFOTAXIME]
[1]
  MIC: 0.12 mg/L (≈ 0.263 µM)
[2]
  MIC: 0.5 mg/L (≈ 1.1 µM)
[3]
  MIC: 1 mg/L (≈ 2.2 µM)
[4]
  MIC: ≤ 0.06 mg/L
[5]
  MIC: 1 mg/L (≈ 2.2 µM)
[6]
  MIC: 0.5 mg/L (≈ 1.1 µM)
[7]
  MIC: 0.12 mg/L (≈ 0.263 µM)
[8]
  MIC: 0.5 mg/L (≈ 1.1 µM)
[9]
  MIC: ≤ 0.06 mg/L
[10]
  MIC: 0.5 mg/L (≈ 1.1 µM)
[11]
  MIC: 0.5 mg/L (≈ 1.1 µM)
[12]
  MIC: ≤ 0.06 mg/L
[13]
  MIC: 0.5 mg/L (≈ 1.1 µM)
[14]
  MIC: 0.12 mg/L (≈ 0.263 µM)
[15]
  MIC: 0.12 mg/L (≈ 0.263 µM)
[16]
  MIC: ≤ 0.06 mg/L

## C=CC1=C(C(=O)O)N2C(=O)[C@@H](NC(=O)/C(=N\OCC(=O)O)c3csc(N)n3)[C@H]2SC1 [CEFIXIME]
[1]
  MIC: 0.5 mg/L (≈ 1.1 µM)
[2]
  MIC: > 1 mg/L
[3]
  MIC: > 1 mg/L
[4]
  MIC: 0.5 mg/L (≈ 1.1 µM)
[5]
  MIC: > 1 mg/L
[6]
  MIC: > 1 mg/L
[7]
  MIC: 0.5 mg/L (≈ 1.1 µM)
[8]
  MIC: > 1 mg/L
[9]
  MIC: 0.5 mg/L (≈ 1.1 µM)
[10]
  MIC: > 1 mg/L
[11]
  MIC: > 1 mg/L
[12]
  MIC: 0.5 mg/L (≈ 1.1 µM)
[13]
  MIC: > 1 mg/L
[14]
  MIC: 0.5 mg/L (≈ 1.1 µM)
[15]
  MIC: 1 mg/L (≈ 2.21 µM)
[16]
  MIC: 0.5 mg/L (≈ 1.1 µM)

## C[C@H]1COc2c(N3CCN(C)CC3)c(F)cc3c(=O)c(C(=O)O)cn1c23.C[C@H]1COc2c(N3CCN(C)CC3)c(F)cc3c(=O)c(C(=O)O)cn1c23.O [LEVOFLOXACIN]
[1]
  MIC: > 8 mg/L
[2]
  MIC: 4 mg/L
[3]
  MIC: > 8 mg/L
[4]
  MIC: 0.5 mg/L
[5]
  MIC: > 8 mg/L
[6]
  MIC: > 8 mg/L
[7]
  MIC: 1 mg/L
[8]
  MIC: 4 mg/L
[9]
  MIC: 0.5 mg/L
[10]
  MIC: 8 mg/L
[11]
  MIC: 8 mg/L
[12]
  MIC: 0.5 mg/L
[13]
  MIC: 2 mg/L
[14]
  MIC: 0.5 mg/L
[15]
  MIC: 0.5 mg/L
[16]
  MIC: 0.5 mg/L

## CC[C@H]1OC(=O)[C@H](C)[C@@H](O[C@H]2C[C@@](C)(OC)[C@@H](O)[C@H](C)O2)[C@H](C)[C@@H](O[C@@H]2O[C@H](C)C[C@H](N(C)C)[C@H]2O)[C@](C)(O)C[C@@H](C)C(=O)[C@H](C)[C@@H](O)[C@]1(C)O [ERYTHROMYCIN]
[1]
  MIC: ≤ 0.12 mg/L
[2]
  MIC: ≤ 0.12 mg/L
[3]
  MIC: > 2 mg/L
[4]
  MIC: ≤ 0.12 mg/L
[5]
  MIC: > 2 mg/L
[6]
  MIC: ≤ 0.12 mg/L
[7]
  MIC: ≤ 0.12 mg/L
[8]
  MIC: ≤ 0.12 mg/L
[9]
  MIC: ≤ 0.12 mg/L
[10]
  MIC: ≤ 0.12 mg/L
[11]
  MIC: ≤ 0.12 mg/L
[12]
  MIC: ≤ 0.12 mg/L
[13]
  MIC: > 2 mg/L
[14]
  MIC: ≤ 0.12 mg/L
[15]
  MIC: ≤ 0.12 mg/L
[16]
  MIC: ≤ 0.12 mg/L

## CC1(C)S[C@@H]2[C@H](NC(=O)Cc3ccccc3)C(=O)N2[C@H]1C(=O)O [PENICILLIN G]
[1]
  MIC: 0.06 mg/L (≈ 0.179 µM)
[2]
  MIC: 0.25 mg/L (≈ 0.748 µM)
[3]
  MIC: 1 mg/L (≈ 2.99 µM)
[4]
  MIC: 0.06 mg/L (≈ 0.179 µM)
[5]
  MIC: 1 mg/L (≈ 2.99 µM)
[6]
  MIC: 0.5 mg/L (≈ 1.5 µM)
[7]
  MIC: 0.06 mg/L (≈ 0.179 µM)
[8]
  MIC: 0.5 mg/L (≈ 1.5 µM)
[9]
  MIC: 0.06 mg/L (≈ 0.179 µM)
[10]
  MIC: 0.5 mg/L (≈ 1.5 µM)
[11]
  MIC: 0.5 mg/L (≈ 1.5 µM)
[12]
  MIC: 0.06 mg/L (≈ 0.179 µM)
[13]
  MIC: 0.5 mg/L (≈ 1.5 µM)
[14]
  MIC: 0.06 mg/L (≈ 0.179 µM)
[15]
  MIC: 0.06 mg/L (≈ 0.179 µM)
[16]
  MIC: 0.06 mg/L (≈ 0.179 µM)
